The nature of the assay: cytotoxicity in Neuro-2A cells, dose response, cytotoxicity control for PME-1 inhibitor project, cell-based, WST-1 absorbance, serum-free and serum media (AID 588804). The note with it: Neuro-2A viability, 48 h. The gist of the method:
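Test system: Neuro-2A mouse neuroblastoma cells; Incubation: 36 h pre-growth, then 48 h treatment at 37 °C; Measured by: colorimetric WST-1 formazan absorbance; Measure: % surviving cells and CC50 from three-parameter sigmoidal fit; Compound dosing: seven concentrations, fivefold steps, top 10 µM, 1% DMSO; Control set: compound-free cells as high control, no-cell wells as low.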

The values below come from PubChem BioAssay AID588804 (The Scripps Research Institute Molecular Screening Center, 2011).

The source made the active and inactive calls.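 How the source made its calls: active means In either cell panel, a half-cytotoxic dose CC50 of 5 µM or lower marks a compound as cytotoxic; inactive means Both panels show CC50 exceeding 5 µM.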

Broadly, the CC50 is the concentration that lowers cell viability or growth by half. With `CC[C@@]1(c2ccc(Cl)cc2)C(=O)N(C(=O)OC)N1C(=O)OC`, the CC50 reads like this: (with serum) > 10 µM (inactive); (without serum) > 10 µM (inactive).
As to `CC[C@@]1(c2ccc(C)cc2)C(=O)N(C(=O)OC(C)C)N1C(=O)OC(C)C`, the CC50 was > 10 µM (inactive) (with serum) and > 10 µM (inactive) (without serum).
Consider `CCCOC(=O)N1C(=O)[C@@](CC)(c2ccc(C)cc2)N1C(=O)OCCC`, for which the CC50 is > 10 µM (inactive) (with serum) and > 10 µM (inactive) (without serum).
